Measurements taken from ChEMBL document CHEMBL5236545, “Discovery of Potent and Brain-Penetrant Tau Tubulin Kinase 1 (TTBK1) Inhibitors that Lower Tau Phosphorylation In Vivo” (J Med Chem, 2021).
Converted amounts (≈) assume the structure as drawn.

Assays:
[1] = Intrinsic clearance in human liver microsomes at 1 uM incubated upto 40 mins; assay type: ADME, Microsome; details: read-out: CLH
[2] = Intrinsic clearance in rat liver microsomes at 1 uM incubated upto 40 mins; assay type: ADME, Microsome; details: read-out: CLH
[3] = Stability of the compound at pH 7.4 by UHPLC-MS/MS analysis; assay type: physicochemical; details: buffer
[4] = Solubility of compound; assay type: physicochemical
[5] = Unbound brain-to-plasma concentration ratio in rat at 1 mg/kg,iv administered for 4 hrs; assay type: ADME, organism-based; details: brain and plasma (unbound), read-out: K(p,uu,brain)
[6] = Clearance in rat at 1 mg/kg,iv administered for 4 hrs; assay type: ADME, organism-based; details: in vivo
[7] = Volume of distribution at steady state in rat at 1 mg/kg,iv administered for 4 hrs; assay type: ADME, organism-based; details: in vivo, read-out: Vdss
[8] = Half life in rat at 1 mg/kg,iv administered for 4 hrs; assay type: ADME, organism-based; details: in vivo
[9] = Dissociation constant, pKa of compound; assay type: physicochemical
[10] = Clearance in mouse at 1 mg/kg,iv administered for 4 hrs; assay type: ADME, organism-based; details: in vivo
[11] = Volume of distribution at steady state in mouse at 1 mg/kg,iv administered for 4 hrs; assay type: ADME, organism-based; details: in vivo, read-out: Vdss
[12] = Half life in mouse at 1 mg/kg,iv administered for 4 hrs; assay type: ADME, organism-based; details: in vivo
[13] = Drug concentration in rat brain at 80 mg/kg,ip administered for 24 hr by LC-MS/MS analysis; assay type: ADME, organism-based; details: in vivo
Summary of the method: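 Post-natal day 10 rats given 80 mg/kg I.P.; groups sacrificed 0.5−24 h after dosing. Cortical samples from each hemisphere taken for brain drug concentration and tau phosphorylation.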

SMILES | CLint scaled at 1 µM [1] | CLint scaled at 1 µM [2] | Stability [3] | further results
COc1cc2ccn(-c3ccnc(N)n3)c2cc1C#CC(C)(C)O | 31 mL/min/kg | 56 mL/min/kg | – | –
COc1nc(C#CC(C)(C)O)cc2c1ccn2-c1ccnc(N)n1 | 10 mL/min/kg | 62 mL/min/kg | – | –
CC(C)(O)C#Cc1cc2c(cn1)CCN2c1ccnc(N)n1 | < 5 mL/min/kg | 24 mL/min/kg | 82.7% | pKa [9]: 7.4
CC(C)(O)C#Cc1cc2c(cn1)c(C1CC1)cn2-c1ccnc(N)n1 | 10 mL/min/kg | 374 mL/min/kg | – | –
CC(C)(O)C#Cc1cc2c(cn1)cnn2-c1ccnc(N)n1 | < 5 mL/min/kg | 27 mL/min/kg | – | pKa [9]: 4.9
CC(C)(O)C#Cc1cc2c(ccn2-c2ccnc(N)n2)c(N2CCOCC2)n1 | < 5 mL/min/kg | 42 mL/min/kg | – | –
Cn1nc(-c2ccnc(N)n2)c2cc(C#CC(C)(C)O)ccc21 | – | – | 100% | –

More lines, main results first:

CLint scaled at 1 µM [1] | CLint scaled at 1 µM [2] | Stability [3] | SMILES | further results
< 5 mL/min/kg | 36 mL/min/kg | 99.9% | CC[C@](C)(O)C#Cc1cc2c(cn1)cnn2-c1ccnc(N)n1 | solubility [4]: 46 µg/mL (≈ 149 µM); Kp uu at 4 h [5]: 0.08; clearance [6]: 17 mL/min/kg; Vd [7]: 2.48 L/kg; half-life [8]: 4.3 h
6 mL/min/kg | 38 mL/min/kg | – | CC(C)(O)C#Cc1cc2c(cn1)c(C1CCOCC1)cn2-c1ccnc(N)n1 | –
19 mL/min/kg | 42 mL/min/kg | – | CC(C)(O)C#Cc1cc2c(ccn2-c2ccnc(N)n2)cn1 | pKa [9]: 5.7
11 mL/min/kg | 155 mL/min/kg | 99.7% | CC[C@](C)(O)C#Cc1cc2c(ccn2-c2ccnc(N)n2)cn1 | solubility [4]: 44 µg/mL (≈ 143 µM); Kp uu at 4 h [5]: 0.1; clearance [6]: 64 mL/min/kg; Vd [7]: 2.17 L/kg; half-life [8]: 3.6 h
16 mL/min/kg | 219 mL/min/kg | – | CC[C@](C)(O)C#Cc1cc2c(ccn2-c2cc(OC)nc(N)n2)cn1 | solubility [4]: 45 µg/mL (≈ 133 µM); Kp uu at 4 h [5]: 0.32; clearance [6]: 62 mL/min/kg; clearance [10]: 67 mL/min/kg; Vd [7]: 4.87 L/kg; half-life [8]: 3.6 h; Vd [11]: 0.474 L/kg; half-life [12]: 6 min; Drug uptake [13]: Not Active
< 5 mL/min/kg | < 11 mL/min/kg | 99.3% | CN1CCC[C@@H](c2cn(-c3ccnc(N)n3)c3cc(C#CC(C)(C)O)ncc23)C1 | –
21 mL/min/kg | 69 mL/min/kg | 100% | CC(C)(O)C#Cc1cc2c(ccn2-c2ccnc(N)n2)cc1F | –
